These results are taken from ChEMBL document CHEMBL3108751, “Isomannide-based peptidomimetics as inhibitors for human tissue kallikreins 5 and 7” (ACS Med Chem Lett, 2014).

Assay [1] deals with Kallikrein-1 (Homo sapiens) (UniProt P06870). Kind of assay: Inhibition of human KLK1 at 1 to 500 uM after 5 mins by spectrophotometry.
The target of assay [2] is T1, Kallikrein-7 (Homo sapiens, UniProt P49862). Kind of assay: Inhibition of human recombinant KLK7 expressed in baculovirus-infected insect cell system using Abz-KLYSSKQ-Eddnp as substrate incubated for 5 mins prior to substrate addition by FRET assay.
T1 sequence (P49862 whole entry): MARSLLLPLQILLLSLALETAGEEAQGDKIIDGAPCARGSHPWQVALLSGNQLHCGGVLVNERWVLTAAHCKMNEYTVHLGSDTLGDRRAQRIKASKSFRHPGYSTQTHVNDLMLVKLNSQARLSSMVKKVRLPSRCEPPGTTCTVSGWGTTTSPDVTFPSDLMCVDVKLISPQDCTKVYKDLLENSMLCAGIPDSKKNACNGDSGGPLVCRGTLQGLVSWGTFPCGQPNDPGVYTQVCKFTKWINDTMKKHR
Assay [3] has as its target Kallikrein-6 (Homo sapiens) (UniProt Q92876). Kind of assay: Inhibition of human KLK6 at 1 to 500 uM after 5 mins by spectrophotometry.
The target of assay [4] is T2, Kallikrein-5 (Homo sapiens, UniProt Q9Y337).
T2 sequence (Q9Y337 whole entry): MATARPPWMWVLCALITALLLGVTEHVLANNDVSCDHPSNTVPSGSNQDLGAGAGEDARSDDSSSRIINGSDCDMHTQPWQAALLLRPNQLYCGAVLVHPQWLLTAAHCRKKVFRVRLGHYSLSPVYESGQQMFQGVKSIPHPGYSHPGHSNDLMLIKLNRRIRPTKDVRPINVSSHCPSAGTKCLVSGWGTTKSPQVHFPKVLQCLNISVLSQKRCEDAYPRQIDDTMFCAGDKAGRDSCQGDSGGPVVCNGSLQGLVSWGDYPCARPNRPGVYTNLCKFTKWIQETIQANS
Kind of assay: Inhibition of human recombinant KLK5 expressed in baculovirus-infected insect cell system using Abz-KLRSSKQ-Eddnp as substrate incubated for 5 mins prior to substrate addition by FRET assay.

The species named for assay [5] is Homo sapiens. As to the kind of experiment: Selectivity ratio of IC50 for human recombinant KLK5 to IC50 for human recombinant KLK7.
Assay [6] has as its target T1, Kallikrein-7. Kind of assay: Competitive inhibition of human recombinant KLK7 expressed in baculovirus-infected insect cell system using Abz-KLYSSKQ-Eddnp as substrate incubated for 5 mins prior to substrate addition by Lineweaver-Burk plot analysis. An outline of the steps: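 Mechanism was assessed from rates measured without inhibitor and at three inhibitor concentrations. Lineweaver–Burk plots were used to assign the inhibition type and derive Ki.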

Assay [7] has as its target T2, Kallikrein-5. Kind of assay: Competitive inhibition of human recombinant KLK5 expressed in baculovirus-infected insect cell system using Abz-KLRSSKQ-Eddnp as substrate incubated for 5 mins prior to substrate addition by Lineweaver-Burk plot analysis. An outline of the steps:
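FRET substrate Abz-KLRSSKQ-EDDnp hydrolysed by KLK5, with no inhibitor and with 0.5, 1.0 and 2.0 μM inhibitor. Lineweaver–Burk plots were fitted by linear regression. Ki was taken from a secondary plot of Km/Vmax against inhibitor concentration.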

Assay [8] is filed under the species Homo sapiens. As to the kind of experiment: Selectivity ratio of IC50 for human recombinant KLK7 to IC50 for human recombinant KLK5.

SMILES strings stand for the structures. The source made the active and inactive calls. The calls are words filed in the database; no cut-off is given here.

Sequence of Kallikrein-1 (Homo sapiens) (P06870 25-262 limits assumed): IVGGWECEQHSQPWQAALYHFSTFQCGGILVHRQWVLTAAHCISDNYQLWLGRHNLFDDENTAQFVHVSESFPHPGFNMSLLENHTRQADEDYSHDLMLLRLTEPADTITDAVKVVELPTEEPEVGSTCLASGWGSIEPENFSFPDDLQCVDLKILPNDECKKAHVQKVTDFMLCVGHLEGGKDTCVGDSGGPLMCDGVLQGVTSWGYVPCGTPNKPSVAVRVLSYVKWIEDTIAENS

Turning to `O=C(N[C@H]1CO[C@H]2[C@@H]1OC[C@H]2OCc1ccccc1)[C@H](Cc1ccccc1)NC(=O)[C@@H]1CCCN1C(=O)OCc1ccccc1`, the inhibition result in assay [1] and in assay [3] was “inactive” each time. In addition, the IC50 at Kallikrein-7 [2] was 249 µM; at Kallikrein-5 [4] it was 157 µM.
In the case of `CC(C)(C)OC(=O)N[C@H](COCc1ccccc1)C(=O)N[C@H]1CO[C@H]2[C@@H]1OC[C@H]2OCc1ccccc1`, the inhibition entry in assay [1] and in assay [3] was “inactive” throughout. The values for the IC50 at Kallikrein-7 [2] and on Kallikrein-5 [4] were 84.5 µM and 53.9 µM, respectively.
For `CC(C)(C)OC(=O)N[C@H](Cc1c[nH]c2ccccc12)C(=O)O[C@@H]1CO[C@H]2[C@@H]1OC[C@H]2OCc1ccccc1`, the inhibition result in assay [1] and in assay [3] was “inactive” in each case. Also, the IC50 at Kallikrein-7 [2] worked out at 59.2 µM; on Kallikrein-5 [4], 377 µM. The Ratio IC50 in the assay filed under Homo sapiens [5] was 6.
Take `O=C(N[C@H]1CO[C@H]2[C@@H]1OC[C@H]2OCc1ccccc1)/C(=C/c1cccs1)NC(=O)c1ccccc1` (stereo in doubt): the IC50 on Kallikrein-7 [2] came out at 13.3 µM; on Kallikrein-5 [4] it was 99.2 µM. Further, the Ki came out at 1800 nM at Kallikrein-7 [6] and 70700 nM on Kallikrein-5 [7].
Consider `CC(C)(C)OC(=O)N[C@@H](CCCCNC(=O)OCc1ccccc1)C(=O)N[C@H]1CO[C@H]2[C@@H]1OC[C@H]2OCc1ccccc1`, for which the inhibition entry in assay [1] and in assay [3] was “inactive” each time. Besides, the results for the IC50 at Kallikrein-7 [2] and on Kallikrein-5 [4] were 23.6 µM and 13.3 µM, respectively. The Ki on Kallikrein-7 [6] was determined as 2900 nM; on Kallikrein-5 [7], 2400 nM.
For `O=C(O[C@@H]1CO[C@H]2[C@@H]1OC[C@H]2OCc1ccccc1)[C@H]1CCCN1C(=O)OCc1ccccc1`, the inhibition result in assay [1] and in assay [3] was “inactive” throughout. The IC50 at Kallikrein-7 [2] was 16.6 µM; on Kallikrein-5 [4], 3.7 µM. For the same molecule, the Ki on Kallikrein-7 [6] turned out to be 1900 nM; at Kallikrein-5 [7], 300 nM. Besides, in the assay filed under Homo sapiens [8], the Ratio IC50 was found to be 4.
Consider `O=C(OC1CO[C@H]2[C@@H]1OC[C@H]2OCc1ccccc1)[C@H](Cc1ccccc1)NC(=O)[C@@H]1CCCN1C(=O)OCc1ccccc1` (single isomer, unassigned), for which the inhibition entry in assay [1] and in assay [3] was “inactive” in each case. Moreover, the IC50 on Kallikrein-7 [2] turned out to be 19.6 µM; on Kallikrein-5 [4], 3.9 µM. Moreover, the inhibition constant (Ki) was 2800 nM on Kallikrein-7 [6] and 400 nM on Kallikrein-5 [7]. Further, in the assay filed under Homo sapiens [8], the Ratio IC50 came to 5.
For the molecule `CC(C)[C@@H](NC(=O)OC(C)(C)C)C(=O)O[C@@H]1CO[C@H]2[C@@H]1OC[C@H]2OCc1ccccc1`, the inhibition entry in assay [1] and in assay [3] was “inactive” in each case. In addition, the concentration for half-maximal inhibition (IC50) at Kallikrein-7 [2] turned out to be 239 µM; at Kallikrein-5 [4] it was 223 µM.
Consider `CC(C)(C)OC(=O)N1CCC[C@H]1C(=O)O[C@@H]1CO[C@H]2[C@@H]1OC[C@H]2OCc1ccccc1`, for which the inhibition result in assay [1] and in assay [3] was “inactive” each time. Besides, the IC50 at Kallikrein-7 [2] is 24.4 µM; on Kallikrein-5 [4] it was 521 µM. Besides, the Ratio IC50 in the assay filed under Homo sapiens [5] stood at 21.3. Moreover, at Kallikrein-7 [6], the Ki is 15600 nM.
Turning to `CC(C)(C)OC(=O)N[C@@H](CCCCNC(=O)OCc1ccccc1)C(=O)O[C@@H]1CO[C@H]2[C@@H]1OC[C@H]2OCc1ccccc1`, the inhibition result in assay [1] and in assay [3] was “inactive” each time. For the same molecule, the IC50 is 13.7 µM on Kallikrein-7 [2] and 9 µM on Kallikrein-5 [4]. Also, the Ki on Kallikrein-7 [6] worked out at 1400 nM; on Kallikrein-5 [7] it was 700 nM.
With `CC(C)[C@@H](NC(=O)OC(C)(C)C)C(=O)N[C@H]1CO[C@H]2[C@@H]1OC[C@H]2OCc1ccccc1`, the inhibition entry in assay [1] and in assay [3] was “inactive” in each case. Further, the figures for the IC50 at Kallikrein-7 [2] and on Kallikrein-5 [4] were over 1000 µM and 480 µM, respectively.
`O=C(N[C@H]1CO[C@H]2[C@@H]1OC[C@H]2OCc1ccccc1)[C@H]1CCCN1C(=O)OCc1ccccc1`: the inhibition entry in assay [1] and in assay [3] was “inactive” in each case. Further, the IC50 was 23.6 µM at Kallikrein-7 [2] and 321 µM at Kallikrein-5 [4]. Further, the Ki at Kallikrein-7 [6] was determined as 15100 nM.
As for `CC(C)[C@H](NC(=O)OCc1ccccc1)C(=O)N[C@H](Cc1ccccc1)C(=O)N[C@H]1CO[C@H]2[C@@H]1OC[C@H]2OCc1ccccc1`, the inhibition entry in assay [1] and in assay [3] was “inactive” in each case. Also, the IC50 on Kallikrein-7 [2] stood at 56.6 µM; on Kallikrein-5 [4], 21.7 µM. Further, the Ki at Kallikrein-7 [6] is 3800 nM; on Kallikrein-5 [7], 3400 nM.
In the case of `CC(C)(C)OC(=O)N[C@@H](CC(=O)OCc1ccccc1)C(=O)O[C@@H]1CO[C@H]2[C@@H]1OC[C@H]2OCc1ccccc1`, the inhibition entry in assay [1] and in assay [3] was “inactive” in each case. In addition, the IC50 was determined as 10.2 µM on Kallikrein-7 [2] and 4.7 µM at Kallikrein-5 [4]. Also, the Ki on Kallikrein-7 [6] came to 1300 nM; on Kallikrein-5 [7], 600 nM.
On to `CC(C)(C)OC(=O)N[C@H](Cc1c[nH]c2ccccc12)C(=O)N[C@H]1CO[C@H]2[C@@H]1OC[C@H]2OCc1ccccc1`, for which the inhibition result in assay [1] and in assay [3] was “inactive” throughout. For the same molecule, the IC50 is 418 µM at Kallikrein-7 [2] and 39.2 µM on Kallikrein-5 [4]. On Kallikrein-5 [7], the Ki came to 28200 nM.
As to `CSCC[C@H](NC(=O)OC(C)(C)C)C(=O)O[C@@H]1CO[C@H]2[C@@H]1OC[C@H]2OCc1ccccc1`, the inhibition result in assay [1] and in assay [3] was “inactive” each time. Besides, the IC50 on Kallikrein-7 [2] was determined as 28.7 µM; at Kallikrein-5 [4] it was 357 µM. On Kallikrein-7 [6], the Ki stood at 18400 nM.
For `CC(C)(C)OC(=O)N[C@H](CCCN/C(=N\C(=O)OCc1ccccc1)NC(=O)OCc1ccccc1)C(=O)N[C@H]1CO[C@H]2[C@@H]1OC[C@H]2OCc1ccccc1`, the inhibition result in assay [1] and in assay [3] was “inactive” throughout. In addition, the values for the IC50 at Kallikrein-7 [2] and on Kallikrein-5 [4] were 16.9 µM and 11.8 µM, respectively. For the same molecule, the Ki is 2400 nM at Kallikrein-7 [6] and 1700 nM at Kallikrein-5 [7].
Regarding `CSCC[C@H](NC(=O)OC(C)(C)C)C(=O)N[C@H]1CO[C@H]2[C@@H]1OC[C@H]2OCc1ccccc1`, the inhibition entry in assay [1] and in assay [3] was “inactive” in each case. The IC50 on Kallikrein-7 [2] came out at 457 µM; at Kallikrein-5 [4] it was 37 µM. In addition, the Ki at Kallikrein-5 [7] was 26600 nM.
Consider `CC(C)(C)OC(=O)N[C@H](COCc1ccccc1)C(=O)O[C@@H]1CO[C@H]2[C@@H]1OC[C@H]2OCc1ccccc1`, for which the inhibition result in assay [1] and in assay [3] was “inactive” in each case. Also, the values for the IC50 on Kallikrein-7 [2] and on Kallikrein-5 [4] were 16 µM and 15.5 µM, respectively. Besides, the figures for the Ki at Kallikrein-7 [6] and at Kallikrein-5 [7] were 2300 nM and 2400 nM, respectively.
Turning to `Cc1ccc(S(=O)(=O)n2cnc(C[C@H](NC(=O)OC(C)(C)C)C(=O)N[C@H]3CO[C@H]4[C@@H]3OC[C@H]4OCc3ccccc3)c2)cc1`, the inhibition entry in assay [1] and in assay [3] was “inactive” each time. Also, the IC50 at Kallikrein-7 [2] turned out to be 27.8 µM; at Kallikrein-5 [4] it was 157 µM. In addition, the Ratio IC50 in the assay filed under Homo sapiens [5] came to 6. Besides, the inhibition constant (Ki) at Kallikrein-7 [6] worked out at 4400 nM.

Usually IC50 stands for the midpoint of a concentration-inhibition curve. One may read the Ki as the dissociation constant of the complex between target and ligand, obtained from inhibition or displacement.
